Assay [1] deals with Rattus norvegicus. In words: Inhibition of histamine-induced gastric acid secretion in Jcl:Sprague-Dawley rat at 1 mg/kg, iv administered 3 mins before histamine challenge measured after 3 hrs relative to control. Type of assay: functional. The settings on record: Stomach. Summed up:
(§1)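 Seven-week-old male SD rats, fasted 24 h with free water, anesthetized with urethane 1.2 g/kg ip and pylorus-ligated. Drug or vehicle given iv just after ligation; histamine 2HCl 30 mg/kg sc 3 min later. After 3 h, gastric contents were centrifuged and titrated to pH 7.0 with 0.1 mol/L NaOH. Total 3 h acid output compared with vehicle.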

A short description of assay [2]: Inhibition of Na+/K+ ATPase in pig cerebral cortex. Type of assay: tissue-based, Sus scrofa. In outline: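 Otherwise run as the gastric H+,K+-ATPase assay: compound preincubation at 37 C for 30 min, ATP-started reaction, malachite green phosphate read-out at 620 nm.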
A short description of assay [3]: Inhibition of H+/K+ATPase in pig gastric microsomes assessed as liberation of inorganic phosphate from ATP hydrolysis after 30 mins. Further details: species or system Sus scrofa, Stomach, Microsome. In outline: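 Porcine gastric mucosal microsomes (Ficoll-interface fraction, stored at -80 C) in 50 mmol/L HEPES-Tris pH 6.5 with 5 mmol/L MgCl2, valinomycin, ±10 mmol/L KCl. Preincubated with compound at 37 C for 30 min, then started by adding 2 mmol/L ATP solution. Stopped with malachite green; Pi read at 620 nm. K+-dependent activity from ± K+ difference; IC50 by sigmoidal dose-response fit.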

Assay [4] deals with Canis familiaris. The experiment in a line: Inhibition of histamine-stimulated gastric acid secretion in heidenhain pouch dog at 1 mg/kg, po prestimulated with histamine 1 day before compound treatment and 1, 3, 6 and 24 hrs post compound treatment measured after 24 hrs. The assay is classed as functional, organism-based. Further details: dose 1 mg/kg. The settings on record: Canis lupus familiaris, Stomach. Summed up: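 Heidenhain pouch dogs dosed orally (0.2 mL/kg), blinded. Histamine 2HCl given sc 1 day before and at 1, 3, 6 and 24 h post-dose. Pouch juice collected over three consecutive 30 min periods and titrated to pH 7.0 with 0.1 mol/L NaOH. 90 min acid output expressed as % of the pre-dosing value.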

The test system of assay [5] is Canis familiaris. The experiment in a line: Inhibition of histamine-stimulated gastric acid secretion in heidenhain pouch dog at 1 mg/kg, po prestimulated with histamine 1 day before compound treatment and 1, 3, 6 and 24 hrs post compound treatment measured every 30 mins for 3 times. Type of assay: functional, organism-based. The arrangement: dose 1 mg/kg. The settings on record: Canis lupus familiaris, Stomach. Summed up: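 Dogs dosed orally in a blinded design (0.2 mL/kg), with vehicle controls. Histamine 2HCl injected sc. Pouch gastric juice collected as three consecutive 30 min periods after each histamine dose. Volume measured, and acid titrated to pH 7.0 with 0.1 mol/L NaOH. Total 90 min acid output at each time expressed as % of pre-dosing value.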

Assay [6] has as its system Rattus norvegicus. The experiment in a line: Inhibition of histamine-induced gastric acid secretion in Jcl:Sprague-Dawley rat at 10 mg/kg, iv administered 3 mins before histamine challenge measured after 3 hrs relative to control. The assay is classed as functional. The conditions noted are these: Stomach. Summed up:
as §1

For assay [7], the species on record is Sus scrofa. The experiment in a line: Competitive inhibition of H+/K+ATPase in pig gastric microsomes by Lineweaver-Burk plot analysis. The settings on record: Stomach, Microsome.
The species entered for assay [8] is Sus scrofa. The experiment in a line: Reversible inhibition of H+/K+ATPase in pig gastric microsomes assessed as liberation of inorganic phosphate from ATP hydrolysis at 0.1 uM incubated for 20 mins measured after compound washout. The settings on record: Stomach, Microsome. In outline: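 Gastric microsomes incubated with compound (1% DMSO final) at 37 C for 30 min in 50 mmol/L HEPES-Tris pH 6.5, 5 mmol/L MgCl2, 10 mmol/L KCl. Activity measured on an aliquot and on the remainder after washout (30 kDa ultrafiltration, resuspended compound-free). Reaction started with 2 mmol/L ATP, run at 37 C for 20 min; malachite green phosphate read-out; % of 1% DMSO vehicle, n = 2.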

SMILES strings stand for the structures. Calls of active or inactive are those of the source. The rule behind the calls is not given here.

A word on the inhibition in vivo: it is the drop in the measured response relative to a control, in per cent. For orientation: IC50 means the concentration at which inhibition is half-maximal.

For `CNCc1cc(-c2ccccc2)n(S(=O)(=O)c2ccccc2)c1C`, the inhibition in vivo at 1 mg/kg in the assay with Rattus norvegicus [1] stood at 77%. The IC50 in assay [2] is more than 10000 nM; in assay [3] it was 25 nM.
With `CNCc1cc(-c2ccccc2)n(S(=O)(=O)c2ccc(OC)cc2)c1`, the inhibition result with Canis familiaris [4] and in the assay on Canis familiaris [5] was “Active” in each case. The inhibition in vivo at 1 mg/kg in the assay with Rattus norvegicus [1] came to 95%. Further, the IC50 in assay [2] was more than 10000 nM; in assay [3], 30 nM.
Take `CNCc1cc(-c2ccccc2)n(S(C)(=O)=O)c1`: in the assay with Rattus norvegicus [6], the inhibition in vivo at 10 mg/kg amounted to 27%. In addition, in assay [3], the 50% inhibitory concentration (IC50) is more than 10000 nM.
Turning to `CNCc1cc(-c2ccccc2)n(C(=O)c2ccccc2)c1`, the IC50 in assay [3] is more than 10000 nM.
Regarding `CNCc1cc(-c2ccccc2)n(S(=O)(=O)c2ccc(C)cc2)c1`, the inhibition result in the assay listed under Sus scrofa [7] and in the assay filed under Sus scrofa [8] was “Active” in each case. Moreover, in the assay on Rattus norvegicus [1], the inhibition in vivo at 1 mg/kg worked out at 66%. The IC50 in assay [2] was more than 10000 nM; in assay [3], 55 nM.
With `CCCCS(=O)(=O)n1cc(CNC)cc1-c1ccccc1`, the IC50 in assay [3] worked out at 830 nM.
Consider `Cc1ccc(S(=O)(=O)n2cc(C(N)=O)cc2-c2ccccc2)cc1`, for which, in assay [3], the IC50 is more than 10000 nM.
As to `COCc1cc(-c2ccccc2)n(S(=O)(=O)c2ccc(C)cc2)c1`, the inhibition in vivo at 10 mg/kg in the assay with Rattus norvegicus [6] is -3%. Besides, in assay [3], the half-inhibitory concentration (IC50) was more than 10000 nM.
`Cc1c(OCC(F)(F)F)ccnc1C[S+]([O-])c1nc2ccccc2[nH]1` (stereo unspecified): in the assay on Canis familiaris [5], the inhibition entry is “Active”.
Take `CNCc1cc(-c2ccccc2)n(S(=O)(=O)c2ccccc2)c1`: the inhibition in vivo at 1 mg/kg in the assay with Rattus norvegicus [1] is 96%. The results for the IC50 in assay [2] and in assay [3] were more than 10000 nM and 9.4 nM, respectively.
For `CN(C)Cc1cc(-c2ccccc2)n(S(=O)(=O)c2ccc(C(F)(F)F)cc2)c1`, in the assay with Rattus norvegicus [6], the inhibition in vivo at 10 mg/kg was found to be 59%. Besides, in assay [3], the half-maximal inhibitory concentration (IC50) was 710 nM.
The corresponding values for `CNCc1cc(-c2ccccc2)n(Cc2ccccc2)c1` are 84% and 510 nM.
`CNCc1cn(S(=O)(=O)c2ccccc2)c(-c2ccccc2)c1C`: the inhibition in vivo at 1 mg/kg with Rattus norvegicus [1] is 95%. In addition, the results for the IC50 in assay [2] and in assay [3] were more than 10000 nM and 29 nM, respectively.
`CNCc1cc(-c2ccccc2)n(S(=O)(=O)c2ccccc2)c1Cl`: the inhibition in vivo at 1 mg/kg in the assay on Rattus norvegicus [1] came to 49%. Besides, the IC50 in assay [2] is more than 10000 nM; in assay [3], 40 nM.
Take `CNCc1cc(-c2ccccc2)n(S(=O)(=O)c2ccc(C(F)(F)F)cc2)c1`: in the assay with Rattus norvegicus [1], the inhibition in vivo at 1 mg/kg was 73%. The IC50 in assay [3] worked out at 110 nM.
`CNCc1cc(C2CC2)n(S(=O)(=O)c2ccccc2)c1`: in assay [3], the IC50 turned out to be 1500 nM.
Take `Cc1ccc(S(=O)(=O)n2cc(CN)cc2-c2ccccc2)cc1`: in assay [3], the IC50 amounted to 860 nM.
For the compound `CCCCc1cc(CNC)cn1S(=O)(=O)c1ccccc1`, the inhibition in vivo at 1 mg/kg with Rattus norvegicus [1] was -8%. In addition, the half-inhibitory concentration (IC50) in assay [3] was determined as 250 nM.
For the compound `CCNCc1cc(-c2ccccc2)n(S(=O)(=O)c2ccc(C)cc2)c1`, the inhibition in vivo at 10 mg/kg with Rattus norvegicus [6] is 53%. Besides, in assay [3], the 50% inhibitory concentration (IC50) amounted to 650 nM.
For `CNC(C)c1cc(-c2ccccc2)n(S(=O)(=O)c2ccc(C(F)(F)F)cc2)c1` (stereo unspecified), the inhibition in vivo at 1 mg/kg in the assay on Rattus norvegicus [1] was -4%. Further, in assay [3], the half-maximal inhibitory concentration (IC50) is 2300 nM.
With `CCNCc1cc(-c2ccc3c(c2)OCO3)n(S(=O)(=O)c2ccc(C)cc2)c1`, the inhibition in vivo at 10 mg/kg with Rattus norvegicus [6] is 39%. Further, the IC50 in assay [3] turned out to be 540 nM.

The record behind these values is ChEMBL document CHEMBL2034820, “Discovery, synthesis, and biological evaluation of novel pyrrole derivatives as highly selective potassium-competitive acid blockers” (Bioorg Med Chem, 2012).
